Measured values as given in ChEMBL document CHEMBL1129476, “In vivo activity and hydrophobicity of cytostatic aziridinyl quinones” (J Med Chem, 1996).

How the values were obtained:
[1] = Electrochemically observed pKa (pKred) of aziridines; format: physicochemical; conditions: read-out: pKred
[2] = log 1/anion production.; format: functional
[3] = log 1/LD50 for LD50 (mmol/kg); format: ADME
Fungi = test: log 1/MIC for fungi in mmol/L; format: functional
[4] = E1/2 for the half-wave potential at pH=7.0 in V57; format: ADME
L1210 [5] = test: log 1/D125 for the dose (mmol/kg) to give 125%T/C ratio (L1210) in vivo; format: functional, Mus musculus
L1210 [6] = test: log 1/ID75 for the in vitro clonogenic L1210 assay with ID75 in umol/L; format: functional, Mus musculus
B16 = test: log 1/D125 or the dose (mmol/kg) to give 125%T/C ratio (B16) in vivo; format: functional, Mus musculus
[7] = log KGSH for the rate k of glutathione (GSH) consumption in 1/s; format: functional
[8] = Observed rate of hydrolysis (logKobs) (pH=4.0); format: ADME
How it was run: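 Hydrolysis followed by cyclic voltammetry at 20 °C in deaerated 0.1 M acetate buffers (pH 5.0–3.5) or 0.02 M NaH2PO4 (pH 3.5, 3.0), ionic strength 0.1 M (NaNO3). Decrease of the parent cathodic peak tracked over time. Pseudo-first-order kobs from linear regression of log concentration versus time.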

[9] = HPLC capacity factor (logK); format: ADME
[10] = Partition coefficient (logP); format: physicochemical; conditions: octanol/water
How it was run: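 Micro shake-flask: buffered aqueous compound solution (pH 6.50) shaken with an equal volume of water-saturated 1-octanol at room temperature, 3 × 120 s. Centrifuged 14000g, 15 min. Aqueous phase analysed by RP-HPLC against the unshaken solution (methanol 30, 50 or 70 wt%, 1.0 mL/min, UV 254 nm). Run in duplicate, or quadruplicate if needed.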

Nucleic Acid = test: DNA cross link ratio at pH=5.0 and 50 umol/L compound; format: functional

SMILES | pKa [1] | Log 1/MIC (mM L-1) (Fungi) | E 1/2 [4] | Log 1/D125 (L1210) (mM kg-1) (L1210 [5]) | Log 1/ID75 (uM L-1) (L1210 [6]) | Log Kobs [8] | Log K [9] | other results
NC(=O)OCCC1=C(N2CC2)C(=O)C(Br)=C(N2CC2)C1=O | 8.9 | 0.25 | -0.201 | 2 | 2.45 | -4.49 | – | Log 1/conc (mM min-1 L-1) [2]: 2.48; Log 1/LD50 (mM kg-1) [3]: 1.05; Log 1/D125 (mM kg-1) (B16): 2.68; Log k GSH (s-1) [7]: -3.6
O=C1C=C(N2CCCC2)C(=O)C=C1N1CCCC1 | – | -0.38 | -0.439 | – | -1.61 | – | 0.587 | –
CC1=C(C)C(=O)C(C)=C(C)C1=O [DUROQUINONE] | – | – | – | – | – | – | 0.776 | logP [10]: 2.12
O=C1C(N2CC2)=C(N2CC2)C(=O)C(N2CC2)=C1N1CC1 | 7.7 | 0.95 | -0.245 | – | 0.9 | -3.7 | – | –
CC1=C(N2CC2C)C(=O)C(C)=C(N2CC2C)C1=O (stereo unspecified) | 8.6 | – | -0.187 | 1.47 | – | -2.61 | – | Log 1/LD50 (mM kg-1) [3]: 1.4; Log 1/D125 (mM kg-1) (B16): 2.27
CC1CN1C1=C(Br)C(=O)C(N2CC2C)=C(Br)C1=O (stereo unspecified) | – | 1.28 | – | – | 0.77 | -3.45 | – | Log 1/conc (mM min-1 L-1) [2]: 2.8
CC1=C(N2C(C)C2C)C(=O)C(Br)=C(N2C(C)C2C)C1=O (stereo unspecified) | – | – | – | 0.69 | – | -1.15 | – | Log 1/LD50 (mM kg-1) [3]: 0.63
CCC1=C(N2CC2)C(=O)C(C)=C(N2CC2)C1=O | 8.7 | 0.77 | -0.227 | – | – | -3.59 | 0.291 | Log 1/conc (mM min-1 L-1) [2]: 0.87; Log 1/LD50 (mM kg-1) [3]: 1.46; Log 1/D125 (mM kg-1) (B16): 3.25; Log k GSH (s-1) [7]: -5; DNA cross-link ratio (Nucleic Acid): 0.23
CC1CN1C1=C(F)C(=O)C(N2CC2C)=C(N2CC2C)C1=O (stereo unspecified) | 8.2 | 1.18 | -0.195 | – | 2.01 | – | – | Log 1/LD50 (mM kg-1) [3]: 1.45
CC1=C(C)C(=O)C(N2CCCC2)=CC1=O | – | -0.3 | -0.303 | – | -1.7 | – | – | –
O=C1C=CC(=O)C=C1 [BENZOQUINONE] | – | – | – | – | – | – | -0.466 | –
CCOC(=O)NC1=CC(=O)C(NC(=O)OCC)=CC1=O | – | 0.85 | – | – | 0.09 | – | – | –
O=C1C(Cl)=C(N2CC2)C(=O)C(Cl)=C1N1CC1 | – | 1.63 | -0.133 | – | – | -4.7 | – | Log 1/conc (mM min-1 L-1) [2]: 2.74
CCOC(=O)NC1=C(N2CC2C)C(=O)C(NC(=O)OCC)=C(N2CC2C)C1=O (stereo unspecified) | 8.5 | – | -0.145 | 1.59 | – | -3.57 | – | Log 1/conc (mM min-1 L-1) [2]: 1.26; Log 1/LD50 (mM kg-1) [3]: 0.69; Log 1/D125 (mM kg-1) (B16): 1.94; DNA cross-link ratio (Nucleic Acid): 0.02
C/N=C1C(O)=C(N2CC2C)/C(=N\C)C(O)=C\1N1CC1C (stereo unspecified) | 9.3 | – | -0.4 | 2.19 | – | – | – | Log 1/D125 (mM kg-1) (B16): 2.33
O=C1C=C(Br)C(=O)c2ccccc21 [2-Bromo-1,4-naphthoquinone] | – | – | – | – | – | – | 0.748 | –
O=C1C(F)=C(N2CC2)C(=O)C(F)=C1N1CC1 | 7.2 | 1.75 | -0.087 | – | – | -4.03 | – | Log 1/conc (mM min-1 L-1) [2]: 1.72; Log k GSH (s-1) [7]: -2.21
CC1CN1C1=C(N2CCCC2)C(=O)C(N2CC2C)=C(N2CCCC2)C1=O (stereo unspecified) | 11.1 | – | -0.303 | – | – | – | – | –
CC1CN1C1=C(Cl)C(=O)C(N2CC2C)=C(Cl)C1=O (stereo unspecified) | – | 1.16 | -0.125 | 1.16 | – | -4.15 | – | Log 1/conc (mM min-1 L-1) [2]: 2.65
CC1=CC(=O)C=C(C)C1=O | – | – | – | – | – | – | 0.136 | –
NC1=CC(=O)c2ccccc2C1=O | – | – | – | – | – | – | 0.129 | logP [10]: 1.88
NC1=C(Cl)C(=O)c2ccccc2C1=O | – | – | – | – | – | – | 0.259 | –
O=C1C(N2CCCC2)=C(N2CC2)C(=O)C(N2CCCC2)=C1N1CC1 | 10.6 | – | -0.315 | 2.07 | – | – | – | Log 1/D125 (mM kg-1) (B16): 2.4
O=C1/C(=N/CCO)C=C(O)c2ccccc21 | – | – | – | – | – | – | -0.005 | logP [10]: 1.23
CC1=CC(=O)c2ccccc2C1=O [MENADIONE] | – | – | – | – | – | – | 0.607 | –
O=C1C=CC(=O)c2ccccc21 [NAPHTHOQUINONE] | – | – | – | – | – | – | 0.299 | –

SMILES | pKa [1] | Log 1/MIC (mM L-1) (Fungi) | E 1/2 [4] | Log 1/D125 (L1210) (mM kg-1) (L1210 [5]) | Log 1/ID75 (uM L-1) (L1210 [6]) | Log Kobs [8] | Log K [9] | other results
CC1=CC(=O)C=CC1=O [Cresoquinone] | – | – | – | – | – | – | – | logP [10]: 0.73
CC1CN1C1=CC(=O)C(N2CC2C)=CC1=O (stereo unspecified) | 8.1 | 0.44 | -0.115 | 1.64 | 1.03 | -1.55 | 0.152 | Log 1/conc (mM min-1 L-1) [2]: 1.75; Log 1/LD50 (mM kg-1) [3]: 1.16; Log 1/D125 (mM kg-1) (B16): 2.12
O=C1C=C(Cl)C(=O)c2ccccc21 | – | – | – | – | – | – | 0.659 | logP [10]: 2.15
C/N=C1C=C(O)/C(=N/C)C=C/1O | – | – | – | – | – | – | -0.611 | logP [10]: 0.34
CC1=C(C)C(=O)C(N2CC=CC2)=CC1=O | – | -0.17 | -0.311 | – | -0.71 | – | – | –
O=C1C(F)=C(N2CC2)C(=O)C(N2CC2)=C1N1CC1 | 7.8 | 1.79 | -0.171 | 1.95 | 2.32 | -3.75 | – | Log 1/conc (mM min-1 L-1) [2]: 1.72; Log 1/LD50 (mM kg-1) [3]: 1.62; Log k GSH (s-1) [7]: -2.24; DNA cross-link ratio (Nucleic Acid): 0.17
CN(CCO)C1=C(N2CC2)C(=O)C(N(C)CCO)=C(N2CC2)C1=O | 9.7 | – | -0.225 | – | 0.09 | – | – | –
O=C1C=C(N2CC2)C(=O)c2ccccc21 | – | – | – | – | – | – | 0.346 | –
O=C1C=C(N2CC=CC2)C(=O)c2ccccc21 | – | – | – | – | – | – | 0.896 | –
O=C1C=C(N2CC2)C(=O)C(N2CC2)=C1N1CC1 [TRIAZIQUONE] | 8 | 1.06 | -0.171 | 3.52 | 2.72 | -2.85 | – | Log 1/conc (mM min-1 L-1) [2]: 1.32; Log 1/LD50 (mM kg-1) [3]: 2.66; Log 1/D125 (mM kg-1) (B16): 3.8; Log k GSH (s-1) [7]: -3.14; logP [10]: 0.13
C/N=C1C(O)=C(N2CC2)/C(=N\C)C(O)=C\1N1CC1 | 8.5 | – | -0.415 | 2.49 | 0.32 | – | – | Log 1/D125 (mM kg-1) (B16): 3.14; logP [10]: 0.13
NC1=C(N2CC2)C(=O)C(N)=C(N2CC2)C1=O | – | – | – | – | 1.16 | – | – | –
COC1=C(C)C(=O)C(N2CCCC2)=CC1=O | – | -0.26 | -0.315 | – | -1.66 | – | – | –
C/N=C1\C=C(O)c2ccccc2C1=O | – | – | – | – | – | – | 0.279 | logP [10]: 1.74
CN(C)C1=CC(=O)c2ccccc2C1=O | – | – | – | – | – | – | 0.591 | –
O=C1C=C(N2CC=CC2)C(=O)C=C1N1CC=CC1 | – | -0.52 | – | – | -1.62 | – | – | –
CC1CN1C1=CC(=O)c2ccccc2C1=O (stereo unspecified) | – | – | – | – | – | – | 0.611 | –
CN(C)C1=CC(=O)C(N(C)C)=CC1=O | – | – | – | – | – | – | -0.004 | –
OCC/N=C1C(O)=C(N2CC2)/C(=N\CCO)C(O)=C/1N1CC1 | 9.5 | – | -0.385 | 3.39 | 0.42 | -2.8 | – | Log 1/D125 (mM kg-1) (B16): 3.94
COC1=C(N2CC2)C(=O)C(OC)=C(N2CC2)C1=O | 8 | – | -0.179 | 2.38 | 0.15 | -3.26 | – | Log 1/D125 (mM kg-1) (B16): 3.53
CC1=C(N2CC2)C(=O)C(Cl)=C(N2CC2)C1=O | 8.5 | – | -0.197 | 1.99 | 2.41 | -4.32 | 0.2 | Log 1/conc (mM min-1 L-1) [2]: 2.42; Log 1/D125 (mM kg-1) (B16): 2.68
CC1=C(N2CC2)C(=O)C(Br)=C(N2CC2)C1=O | 8.7 | 1.45 | -0.185 | – | 2.76 | -4.45 | 0.279 | Log 1/conc (mM min-1 L-1) [2]: 2.45; Log 1/LD50 (mM kg-1) [3]: 1.44; Log 1/D125 (mM kg-1) (B16): 2.09
CC1=C(N2CC2C)C(=O)C(CCOC(N)=O)=C(N2CC2C)C1=O (stereo unspecified) | 9.7 | – | -0.235 | 1.89 | – | -3.67 | – | Log 1/conc (mM min-1 L-1) [2]: 0.56; Log 1/D125 (mM kg-1) (B16): 2.31; DNA cross-link ratio (Nucleic Acid): 0.13
O=C1C=C(N2CCCC2)C(=O)c2ccccc21 | – | – | – | – | – | – | 0.736 | –
CC1=C(N2CC2)C(=O)C(CCO)=C(N2CC2)C1=O | 8.6 | 0.44 | – | 3.37 | 1.51 | -4 | – | Log 1/conc (mM min-1 L-1) [2]: 0.95; Log 1/LD50 (mM kg-1) [3]: 1.39; Log 1/D125 (mM kg-1) (B16): 3.6; logP [10]: 0.18
CC1CN1C1=C(F)C(=O)C(N2CC2C)=C(F)C1=O (stereo unspecified) | 7.9 | 1.5 | -0.093 | – | 1.49 | – | 0.444 | Log 1/conc (mM min-1 L-1) [2]: 1.77; Log 1/LD50 (mM kg-1) [3]: 1.5
